What follows are compounds tested against Cytochrome P450 2C19 (Homo sapiens, UniProt P33261) (assay: Inhibition of CYP2C19 (unknown origin)).
Assay type: ADME
How it was run: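 Isoform-specific CYP450 inhibition, reported as IC50 in µM.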

Cytochrome P450 2C19, sequence (P33261 whole entry): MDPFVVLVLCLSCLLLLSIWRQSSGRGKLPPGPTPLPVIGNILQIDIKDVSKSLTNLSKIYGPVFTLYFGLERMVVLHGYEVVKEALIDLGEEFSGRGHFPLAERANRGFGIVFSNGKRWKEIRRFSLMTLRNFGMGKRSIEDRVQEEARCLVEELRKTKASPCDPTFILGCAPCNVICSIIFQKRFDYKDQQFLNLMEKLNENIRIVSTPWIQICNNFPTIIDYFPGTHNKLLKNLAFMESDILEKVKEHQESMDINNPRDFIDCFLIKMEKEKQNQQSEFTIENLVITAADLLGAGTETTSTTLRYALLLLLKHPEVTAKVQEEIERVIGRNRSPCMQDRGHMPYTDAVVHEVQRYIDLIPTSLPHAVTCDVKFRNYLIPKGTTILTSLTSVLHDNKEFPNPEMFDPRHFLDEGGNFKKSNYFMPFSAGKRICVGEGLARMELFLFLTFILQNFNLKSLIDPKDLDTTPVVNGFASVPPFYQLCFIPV

IC50 | Structure (SMILES)
> 10 µM | O=C1c2nc3ccccc3n2CCN1CCCCOc1ccc(OC(F)(F)F)cc1

What follows are compounds tested against Metabotropic glutamate receptor 2 (Homo sapiens, UniProt Q14416).
Metabotropic glutamate receptor 2, sequence (Q14416 whole entry): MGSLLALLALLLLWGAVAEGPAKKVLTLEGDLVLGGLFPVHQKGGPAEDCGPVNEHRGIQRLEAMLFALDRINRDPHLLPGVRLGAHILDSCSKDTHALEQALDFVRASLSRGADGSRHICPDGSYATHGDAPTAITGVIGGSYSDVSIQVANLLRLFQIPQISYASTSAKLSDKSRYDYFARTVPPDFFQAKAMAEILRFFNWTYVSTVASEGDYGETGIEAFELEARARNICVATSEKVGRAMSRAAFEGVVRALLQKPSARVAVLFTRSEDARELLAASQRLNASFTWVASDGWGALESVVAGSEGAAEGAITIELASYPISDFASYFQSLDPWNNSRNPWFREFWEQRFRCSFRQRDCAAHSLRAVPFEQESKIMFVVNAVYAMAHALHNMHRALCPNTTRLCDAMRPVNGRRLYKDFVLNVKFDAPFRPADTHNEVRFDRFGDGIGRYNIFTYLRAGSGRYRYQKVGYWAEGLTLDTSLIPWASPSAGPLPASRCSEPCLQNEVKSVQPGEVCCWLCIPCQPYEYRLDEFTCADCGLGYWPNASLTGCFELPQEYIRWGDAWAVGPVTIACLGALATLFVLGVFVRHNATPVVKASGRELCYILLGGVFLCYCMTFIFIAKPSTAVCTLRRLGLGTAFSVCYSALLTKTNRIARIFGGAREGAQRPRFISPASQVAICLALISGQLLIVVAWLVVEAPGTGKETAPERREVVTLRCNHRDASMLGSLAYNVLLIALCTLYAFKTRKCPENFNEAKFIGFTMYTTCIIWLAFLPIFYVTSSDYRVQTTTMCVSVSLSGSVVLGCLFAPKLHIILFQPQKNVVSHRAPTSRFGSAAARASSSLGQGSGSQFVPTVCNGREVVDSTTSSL

EC50 | Structure (SMILES)
0.26 µM | c1ccc(SCCCN2CCn3c(nc4ccccc43)C2)cc1
0.54 µM | Fc1cc(Cl)ccc1CCCCN1CCn2c(nc3ccccc32)C1
2.4 µM | N#Cc1ccc(CCCCN2CCn3c(nc4ccccc43)C2)cc1
0.55 µM | Clc1ccc(SCCCN2CCn3c(nc4ccccc43)C2)cc1
0.97 µM | Fc1cc(C(F)(F)F)ccc1CCCCN1CCn2c(nc3ccccc32)C1
0.32 µM | Fc1ccc(SCCCN2CCn3c(nc4ccccc43)C2)cc1
0.35 µM | Fc1ccc(SCCCN2CCn3c(nc4ccccc43)C2)c(F)c1
4.7 µM | Fc1cccc(CCN2CCn3c(nc4ccccc43)C2)c1
0.13 µM | c1ccc(CCCCCN2CCn3c(nc4ccccc43)C2)cc1
0.09 µM | Fc1ccc(SCCCN2CCn3c(nc4ccccc43)C2)cc1F
1.21 µM | COc1ccc(CCCCN2CCn3c(nc4ccccc43)C2)c(F)c1
0.04 µM | O=C1c2nc3ccccc3n2CCN1CCCCOc1ccc(C(F)(F)F)cc1
0.42 µM | c1ccc(CCCCN2CCn3c(nc4ccccc43)C2)cc1
0.09 µM | O=C1c2nc3ccccc3n2CCN1CCCOc1ccc(Cl)c(Cl)c1
0.07 µM | O=C1c2nc3ccccc3n2CCN1CCCCOc1ccc(Cl)cc1
0.07 µM | Clc1ccc(OCCCN2CCn3c(nc4ccccc43)C2)cc1Cl
0.34 µM | Fc1ccc(CCCCN2CCn3c(nc4ccccc43)C2)c(F)c1
2.43 µM | Cc1ccc(CCN2CCn3c(nc4ccccc43)C2)cc1
0.05 µM | O=C1c2nc3ccccc3n2CCN1CCCCOc1ccc(F)cc1Br
0.09 µM | Cc1ccccc1OCCCCN1CCn2c(nc3ccccc32)C1=O
0.13 µM | Cn1c(CN2CCC(c3ccccc3F)CC2)nc2ccccc21
2.74 µM | COc1ccc(CCN2CCn3c(nc4ccccc43)C2)cc1
0.87 µM | COc1ccccc1C1CCN(Cc2nc3ccccc3n2C)CC1
0.27 µM | Brc1ccc(SCCCN2CCn3c(nc4ccccc43)C2)cc1
0.17 µM | Fc1ccc(OCCCN2CCn3c(nc4ccccc43)C2)cc1Cl
2.28 µM | COc1ccc(CCCCN2CCn3c(nc4ccccc43)C2)cc1
0.54 µM | Fc1ccc(OCCCN2CCn3c(nc4ccccc43)C2)cc1F
0.05 µM | O=C1c2nc3ccccc3n2CCN1CCCCOc1ccc(F)cc1F
